Reference: ChEMBL document CHEMBL4680072, “Synthesis and evaluation of a radioiodinated 4,6-diaryl-3-cyano-2-pyridinone derivative as a survivin targeting SPECT probe for tumor imaging” (Bioorg Med Chem Lett, 2016)

Assays:
[1] = Biodistribution in blood of BALB/c nu/nu mouse xenografted with human MDA-MB-231 cells at 7.4 kBq, iv using [125I] labeled compound measured after 30 mins by gamma counter method; assay type: ADME, organism-based; conditions: in vivo, 0.5 h
Outline: (§1)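 Radioactivity in each excised tissue is expressed as percent injected dose per gram (% ID/g). Each value is the mean (SD) of three tumor-bearing mice per time point (n = 3).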

[2] = Biodistribution in liver of BALB/c nu/nu mouse xenografted with human MDA-MB-231 cells at 7.4 kBq, iv using [125I] labeled compound measured after 30 mins by gamma counter method; assay type: ADME, organism-based; conditions: in vivo, 0.5 h; outline: as §1
[3] = Biodistribution in kidney of BALB/c nu/nu mouse xenografted with human MDA-MB-231 cells at 7.4 kBq, iv using [125I] labeled compound measured after 30 mins by gamma counter method; assay type: ADME, organism-based; conditions: in vivo, 0.5 h; outline: as §1
[4] = Biodistribution in intestine of BALB/c nu/nu mouse xenografted with human MDA-MB-231 cells at 7.4 kBq, iv using [125I] labeled compound measured after 30 mins by gamma counter method; assay type: ADME, organism-based; conditions: in vivo, 0.5 h; outline: as §1
[5] = Biodistribution in spleen of BALB/c nu/nu mouse xenografted with human MDA-MB-231 cells at 7.4 kBq, iv using [125I] labeled compound measured after 30 mins by gamma counter method; assay type: ADME, organism-based; conditions: in vivo, 0.5 h; outline: as §1
[6] = Biodistribution in lung of BALB/c nu/nu mouse xenografted with human MDA-MB-231 cells at 7.4 kBq, iv using [125I] labeled compound measured after 30 mins by gamma counter method; assay type: ADME, organism-based; conditions: in vivo, 0.5 h; outline: as §1
[7] = Biodistribution in stomach of BALB/c nu/nu mouse xenografted with human MDA-MB-231 cells at 7.4 kBq, iv using [125I] labeled compound measured after 30 mins by gamma counter method; assay type: ADME, organism-based; conditions: in vivo, 0.5 h; outline: as §1
[8] = Biodistribution in pancreas of BALB/c nu/nu mouse xenografted with human MDA-MB-231 cells at 7.4 kBq, iv using [125I] labeled compound measured after 30 mins by gamma counter method; assay type: ADME, organism-based; conditions: in vivo, 0.5 h; outline: as §1
[9] = Biodistribution in heart of BALB/c nu/nu mouse xenografted with human MDA-MB-231 cells at 7.4 kBq, iv using [125I] labeled compound measured after 30 mins by gamma counter method; assay type: ADME, organism-based; conditions: in vivo, 0.5 h; outline: as §1
[10] = Biodistribution in brain of BALB/c nu/nu mouse xenografted with human MDA-MB-231 cells at 7.4 kBq, iv using [125I] labeled compound measured after 30 mins by gamma counter method; assay type: ADME, organism-based; conditions: in vivo, 0.5 h; outline: as §1
[11] = Biodistribution in muscle of BALB/c nu/nu mouse xenografted with human MDA-MB-231 cells at 7.4 kBq, iv using [125I] labeled compound measured after 30 mins by gamma counter method; assay type: ADME, organism-based, Muscle tissue; conditions: in vivo, 0.5 h; outline: as §1
[12] = Biodistribution in tumor of BALB/c nu/nu mouse xenografted with human MDA-MB-231 cells at 7.4 kBq, iv using [125I] labeled compound measured after 30 mins by gamma counter method; assay type: ADME, organism-based, Neoplasm; conditions: in vivo, 0.5 h; outline: as §1
[13] = Biodistribution in blood of BALB/c nu/nu mouse xenografted with human MDA-MB-231 cells at 7.4 kBq, iv using [125I] labeled compound measured after 60 mins by gamma counter method; assay type: ADME, organism-based; conditions: in vivo, 1 h; outline: as §1
[14] = Biodistribution in liver of BALB/c nu/nu mouse xenografted with human MDA-MB-231 cells at 7.4 kBq, iv using [125I] labeled compound measured after 60 mins by gamma counter method; assay type: ADME, organism-based; conditions: in vivo, 1 h; outline: as §1
[15] = Biodistribution in kidney of BALB/c nu/nu mouse xenografted with human MDA-MB-231 cells at 7.4 kBq, iv using [125I] labeled compound measured after 60 mins by gamma counter method; assay type: ADME, organism-based; conditions: in vivo, 1 h; outline: as §1
[16] = Biodistribution in intestine of BALB/c nu/nu mouse xenografted with human MDA-MB-231 cells at 7.4 kBq, iv using [125I] labeled compound measured after 60 mins by gamma counter method; assay type: ADME, organism-based; conditions: in vivo, 1 h; outline: as §1
[17] = Biodistribution in spleen of BALB/c nu/nu mouse xenografted with human MDA-MB-231 cells at 7.4 kBq, iv using [125I] labeled compound measured after 60 mins by gamma counter method; assay type: ADME, organism-based; conditions: in vivo, 1 h; outline: as §1
[18] = Biodistribution in lung of BALB/c nu/nu mouse xenografted with human MDA-MB-231 cells at 7.4 kBq, iv using [125I] labeled compound measured after 60 mins by gamma counter method; assay type: ADME, organism-based; conditions: in vivo, 1 h; outline: as §1
[19] = Biodistribution in stomach of BALB/c nu/nu mouse xenografted with human MDA-MB-231 cells at 7.4 kBq, iv using [125I] labeled compound measured after 60 mins by gamma counter method; assay type: ADME, organism-based; conditions: in vivo, 1 h; outline: as §1
[20] = Biodistribution in pancreas of BALB/c nu/nu mouse xenografted with human MDA-MB-231 cells at 7.4 kBq, iv using [125I] labeled compound measured after 60 mins by gamma counter method; assay type: ADME, organism-based; conditions: in vivo, 1 h; outline: as §1
[21] = Biodistribution in heart of BALB/c nu/nu mouse xenografted with human MDA-MB-231 cells at 7.4 kBq, iv using [125I] labeled compound measured after 60 mins by gamma counter method; assay type: ADME, organism-based; conditions: in vivo, 1 h; outline: as §1
[22] = Biodistribution in brain of BALB/c nu/nu mouse xenografted with human MDA-MB-231 cells at 7.4 kBq, iv using [125I] labeled compound measured after 60 mins by gamma counter method; assay type: ADME, organism-based; conditions: in vivo, 1 h; outline: as §1
[23] = Biodistribution in muscle of BALB/c nu/nu mouse xenografted with human MDA-MB-231 cells at 7.4 kBq, iv using [125I] labeled compound measured after 60 mins by gamma counter method; assay type: ADME, organism-based, Muscle tissue; conditions: in vivo, 1 h; outline: as §1
[24] = Biodistribution in tumor of BALB/c nu/nu mouse xenografted with human MDA-MB-231 cells at 7.4 kBq, iv using [125I] labeled compound measured after 60 mins by gamma counter method; assay type: ADME, organism-based, Neoplasm; conditions: in vivo, 1 h; outline: as §1
[25] = Biodistribution in blood of BALB/c nu/nu mouse xenografted with human MDA-MB-231 cells at 7.4 kBq, iv using [125I] labeled compound measured after 180 mins by gamma counter method; assay type: ADME, organism-based; conditions: in vivo, 3 h; outline: as §1
[26] = Biodistribution in liver of BALB/c nu/nu mouse xenografted with human MDA-MB-231 cells at 7.4 kBq, iv using [125I] labeled compound measured after 180 mins by gamma counter method; assay type: ADME, organism-based; conditions: in vivo, 3 h; outline: as §1
[27] = Biodistribution in kidney of BALB/c nu/nu mouse xenografted with human MDA-MB-231 cells at 7.4 kBq, iv using [125I] labeled compound measured after 180 mins by gamma counter method; assay type: ADME, organism-based; conditions: in vivo, 3 h; outline: as §1
[28] = Biodistribution in intestine of BALB/c nu/nu mouse xenografted with human MDA-MB-231 cells at 7.4 kBq, iv using [125I] labeled compound measured after 180 mins by gamma counter method; assay type: ADME, organism-based; conditions: in vivo, 3 h; outline: as §1
[29] = Biodistribution in spleen of BALB/c nu/nu mouse xenografted with human MDA-MB-231 cells at 7.4 kBq, iv using [125I] labeled compound measured after 180 mins by gamma counter method; assay type: ADME, organism-based; conditions: in vivo, 3 h; outline: as §1
[30] = Biodistribution in lung of BALB/c nu/nu mouse xenografted with human MDA-MB-231 cells at 7.4 kBq, iv using [125I] labeled compound measured after 180 mins by gamma counter method; assay type: ADME, organism-based; conditions: in vivo, 3 h; outline: as §1
[31] = Biodistribution in stomach of BALB/c nu/nu mouse xenografted with human MDA-MB-231 cells at 7.4 kBq, iv using [125I] labeled compound measured after 180 mins by gamma counter method; assay type: ADME, organism-based; conditions: in vivo, 3 h; outline: as §1
[32] = Biodistribution in pancreas of BALB/c nu/nu mouse xenografted with human MDA-MB-231 cells at 7.4 kBq, iv using [125I] labeled compound measured after 180 mins by gamma counter method; assay type: ADME, organism-based; conditions: in vivo, 3 h; outline: as §1
[33] = Biodistribution in heart of BALB/c nu/nu mouse xenografted with human MDA-MB-231 cells at 7.4 kBq, iv using [125I] labeled compound measured after 180 mins by gamma counter method; assay type: ADME, organism-based; conditions: in vivo, 3 h; outline: as §1
[34] = Biodistribution in brain of BALB/c nu/nu mouse xenografted with human MDA-MB-231 cells at 7.4 kBq, iv using [125I] labeled compound measured after 180 mins by gamma counter method; assay type: ADME, organism-based; conditions: in vivo, 3 h; outline: as §1
[35] = Biodistribution in muscle of BALB/c nu/nu mouse xenografted with human MDA-MB-231 cells at 7.4 kBq, iv using [125I] labeled compound measured after 180 mins by gamma counter method; assay type: ADME, organism-based, Muscle tissue; conditions: in vivo, 3 h; outline: as §1
[36] = Biodistribution in tumor of BALB/c nu/nu mouse xenografted with human MDA-MB-231 cells at 7.4 kBq, iv using [125I] labeled compound measured after 180 mins by gamma counter method; assay type: ADME, organism-based, Neoplasm; conditions: in vivo, 3 h; outline: as §1

Compound CCCN1CCC(C(=O)N(C)Cc2cc(Cl)cc(-c3cc(-c4cc(C(F)(F)F)ccc4[125I])c(C#N)c(=O)[nH]3)c2O)CC1 has a Drug uptake [1] of 1.36 % ID/g, a Drug uptake [2] of 16.3 % ID/g and a Drug uptake [3] of 3.02 % ID/g. The Drug uptake [4] was 10.1 % ID/g, the Drug uptake [5] was 2.27 % ID/g and the Drug uptake [6] was 2.25 % ID/g. For the same compound, the Drug uptake [7] was 3.54 % ID/g, the Drug uptake [8] was 2.22 % ID/g and the Drug uptake [9] was 0.84 % ID/g. For the same compound, the Drug uptake [10] was 0.07 % ID/g, the Drug uptake [11] was 0.42 % ID/g and the Drug uptake [12] was 0.51 % ID/g. It also gave a Drug uptake [13] of 0.72 % ID/g, a Drug uptake [14] of 10.01 % ID/g and a Drug uptake [15] of 1.5 % ID/g. For the same compound, the Drug uptake [16] was 25.3 % ID/g, the Drug uptake [17] was 1.1 % ID/g and the Drug uptake [18] was 1.43 % ID/g. It also gave a Drug uptake [19] of 5.33 % ID/g, a Drug uptake [20] of 0.55 % ID/g and a Drug uptake [21] of 0.53 % ID/g. The Drug uptake [22] was 0.06 % ID/g, the Drug uptake [23] was 0.29 % ID/g and the Drug uptake [24] was 0.63 % ID/g. For the same compound, the Drug uptake [25] was 0.99 % ID/g, the Drug uptake [26] was 5.68 % ID/g and the Drug uptake [27] was 1.22 % ID/g. It also gave a Drug uptake [28] of 21.5 % ID/g, a Drug uptake [29] of 0.71 % ID/g and a Drug uptake [30] of 1.35 % ID/g. For the same compound, the Drug uptake [31] was 6.21 % ID/g, the Drug uptake [32] was 0.61 % ID/g and the Drug uptake [33] was 0.51 % ID/g. It also gave a Drug uptake [34] of 0.05 % ID/g, a Drug uptake [35] of 0.33 % ID/g and a Drug uptake [36] of 0.65 % ID/g.
